According to ChEMBL document CHEMBL1126070, “Bisquinolines. 1. N,N-bis(7-chloroquinolin-4-yl)alkanediamines with potential against chloroquine-resistant malaria” (J Med Chem, 1992):

What was measured:
Plasmodium berghei [1] = experiment: In vivo antimalarial activity against Plasmodium berghei infected mice (Mus musculus) at 40 mg/kg; format: functional
Plasmodium berghei [2] = experiment: In vivo antimalarial activity against Plasmodium berghei infected mice (Mus musculus) at 160 mg/kg; format: functional
Plasmodium falciparum [3] = experiment: In vitro activity against Plasmodium falciparum W-2; format: functional, organism-based
Procedure, shortened: (§1)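 Test compounds dissolved in DMSO and serially diluted in culture medium. Erythrocytes at 0.25 to 0.5% parasitemia added in 96-well microdilution plates to a final hematocrit of 1.5%. Activity indexed by inhibition of [3H]hypoxanthine uptake. IC50 derived from this uptake.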

[4] = Resistance index was measured as the ratio of IC50 of Plasmodium falciparum W-2 clone / IC50 of P. falciparum D-6 clone; format: functional
Procedure, shortened: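 P. falciparum clones D-6 (mefloquine-resistant) and W-2 (CQ-, pyrimethamine-, sulfadoxine- and quinine-resistant) were tested in parallel. Compounds were dissolved in DMSO and serially diluted in culture medium. Infected erythrocytes at 0.25–0.5% parasitemia were added to a final 1.5% hematocrit. IC50 for each clone came from inhibition of tritiated hypoxanthine uptake, and the index is IC50(W-2)/IC50(D-6).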

Plasmodium falciparum [5] = experiment: In vitro activity against Plasmodium falciparum D6; format: functional, organism-based; procedure, shortened: as §1
Plasmodium berghei [6] = experiment: In vivo antimalarial activity against Plasmodium berghei infected mice (Mus musculus) at 640 mg/kg; format: functional
Plasmodium berghei [7] = experiment: In vivo antimalarial activity against Plasmodium berghei infected mice (Mus musculus) at 640 mg/kg; Skin lesions at injection site; format: functional, organism-based; design: dose 640 mg/kg; conditions: Skin of body
Procedure, shortened: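 P. berghei (KBG 173) infected male mice, 5 per dose, given a single subcutaneous dose 3 days post-infection. Injection sites examined for skin lesions.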

Plasmodium berghei [8] = experiment: In vivo antimalarial activity against Plasmodium berghei infected mice (Mus musculus) at 320 mg/kg
Plasmodium berghei [9] = experiment: In vivo antimalarial activity against Plasmodium berghei infected mice (Mus musculus) at 640 mg/kg; C-1; format: functional, organism-based; design: dose 640 mg/kg

| SMILES | T-C (Plasmodium berghei [1]) [days] | T-C (Plasmodium berghei [2]) [days] | IC50 (Plasmodium falciparum [3]) [nM] | Resistance index [4] | IC50 (Plasmodium falciparum [5]) [nM] | T-C (Plasmodium berghei [6]) [days] | T-C (Plasmodium berghei [7]) | T-C (Plasmodium berghei [8]) [days] | T-C (Plasmodium berghei [9]) |
| --- | --- | --- | --- | --- | --- | --- | --- | --- | --- |
| Clc1ccc2c(NCCCCNc3ccnc4cc(Cl)ccc34)ccnc2c1 | 0.5 | 2.3 | 81 | 0.2 | 390 | 5.6 |  |  |  |
| Clc1ccc2c(NCCNc3ccnc4cc(Cl)ccc34)ccnc2c1 | 0 | 0.4 | 27 | 1.6 | 17 | 1.4 |  |  |  |
| Clc1ccc2c(NCCCCCCCNc3ccnc4cc(Cl)ccc34)ccnc2c1 | 2.6 | 7.2 | 4.3 | 2.3 | 1.9 |  |  |  |  |
| Clc1ccc2c(N3CCN(CCCN4CCN(c5ccnc6cc(Cl)ccc56)CC4)CC3)ccnc2c1 [PIPERAQUINE] |  |  | 16 | 1.9 | 8.3 |  |  |  |  |
| CCN(CC)CCCC(C)Nc1ccnc2cc(Cl)ccc12 (configuration not stated) [CHLOROQUINE] |  | >60 |  |  |  | >60 |  |  |  |
| Clc1ccc2c(NCCCCCNc3ccnc4cc(Cl)ccc34)ccnc2c1 | 1 | 5.1 | 3.8 | 1.5 | 2.5 | >60 |  |  |  |
| Clc1ccc2c(NCCCCCCCCCNc3ccnc4cc(Cl)ccc34)ccnc2c1 | 3.1 | 7.4 | 2.3 | 0.8 | 3 |  | Lesions 15A |  |  |
| Clc1ccc2c(NCCCCCCCCCCCCNc3ccnc4cc(Cl)ccc34)ccnc2c1 | 0 | -0.2 | 31 | 0.5 | 60 | 0 |  |  |  |
| Clc1ccc2c(NCCCCCCCCCCNc3ccnc4cc(Cl)ccc34)ccnc2c1 | 0.2 | 0.2 | 3.4 | 0.6 | 5.7 | 0.6 |  |  |  |
| Clc1ccc2c(NC3CCCCC3Nc3ccnc4cc(Cl)ccc34)ccnc2c1 (configuration not stated) | 8.5 | >60 | 1.4 | 1.4 | 1 |  |  | >60 |  |
| Clc1ccc2c(NCCCCCCNc3ccnc4cc(Cl)ccc34)ccnc2c1 | 0.4 | 3.9 | 23 | 1.1 | 21 | >60 |  |  |  |
| Clc1ccc2c(NCCCCCCCCNc3ccnc4cc(Cl)ccc34)ccnc2c1 | -0.2 | 1 | 3.1 | 0.6 | 5.6 |  |  |  | Curative-1 |
| Clc1ccc2c(NCCCNc3ccnc4cc(Cl)ccc34)ccnc2c1 | 0.2 | 0.4 | 83 | 5.5 | 15 | 1.2 |  |  |  |
| CC(CNc1ccnc2cc(Cl)ccc12)Nc1ccnc2cc(Cl)ccc12 (configuration not stated) | 3.4 | 5.7 | 3.9 | 1.1 | 3.5 | >60 |  |  |  |
| CC(CCCNc1ccnc2cc(Cl)ccc12)CNc1ccnc2cc(Cl)ccc12 (configuration not stated) | 1.2 | 3.6 | 3 | 1.1 | 2.7 | >60 |  |  |  |
